Most compounds without a hit are left out; they make up all but 2.5% or so of the library.
EP2 modulator: EP2 receptor modulators, cAMP readout, primary screen, cell-based, HTRF cAMP, PGE2 stimulation; induction, % at 25 µM; Prostaglandin E2 receptor EP2 subtype (Homo sapiens), P43116; AID 940, 2007; EP2-expressing cells, cAMP HTRF FRET, PGE2 co-stimulation; 0.83% of 260,000 active;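 active = compounds whose cAMP rise, as percent of the full-agonist control response, exceeds 60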;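 note: rat C6 glioma line stably carrying human EP2 under a CMV promoter; the protocol text gives 20 µM as final concentration; 100% = response of wells given 1 µM PGE2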
Target sequence (P43116 whole entry, looked up): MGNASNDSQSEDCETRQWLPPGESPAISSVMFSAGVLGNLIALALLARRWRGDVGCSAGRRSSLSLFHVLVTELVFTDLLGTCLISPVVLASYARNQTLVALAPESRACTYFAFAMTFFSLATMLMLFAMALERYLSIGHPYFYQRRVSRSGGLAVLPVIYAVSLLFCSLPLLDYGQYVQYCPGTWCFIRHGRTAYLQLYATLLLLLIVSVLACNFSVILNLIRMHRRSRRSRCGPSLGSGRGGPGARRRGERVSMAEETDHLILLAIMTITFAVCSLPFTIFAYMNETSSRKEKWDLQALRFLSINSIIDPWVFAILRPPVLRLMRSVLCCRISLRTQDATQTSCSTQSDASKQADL
HKDC1 inh: HKDC1 hexokinase inhibitors, primary screen, biochemical, fluorescence, uHTS; Q2TB90; recombinant HKDC1, G6PDH/diaphorase resazurin coupled fluorescence; 0.16% of 340,000 active; inhibition, % at 20 µM;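 active = inhibition above about 35% when tested at 20 µM, limit read from the data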;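 note: plate controls were DMSO wells with enzyme for no effect and DMSO wells lacking enzyme for full effect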
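Material – in-house recombinant HK5 (HKDC1) enzyme · Quantity – HKDC1 at 5 µg/mL · Buffer or medium – pH 8.0 Tris buffer with 10 mM MgCl2 · Reagent – glucose with 1 mM ATP · Dosing – single 20 µM dose · Times – reaction time 90 min, room temperature, protected from light · Technique – resorufin fluorescence at 613 nm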
PHOSPHO1 inh: PubChem AID 1565; Phosphoethanolamine/phosphocholine phosphatase (Homo sapiens), Q8TCT1; recombinant PHOSPHO1, absorbance phosphatase assay; inhibition, % at 13.3 µM; 1.1% of 290,000 active; in the data active = inhibition above about 60%
Target sequence (Q8TCT1 whole entry, looked up): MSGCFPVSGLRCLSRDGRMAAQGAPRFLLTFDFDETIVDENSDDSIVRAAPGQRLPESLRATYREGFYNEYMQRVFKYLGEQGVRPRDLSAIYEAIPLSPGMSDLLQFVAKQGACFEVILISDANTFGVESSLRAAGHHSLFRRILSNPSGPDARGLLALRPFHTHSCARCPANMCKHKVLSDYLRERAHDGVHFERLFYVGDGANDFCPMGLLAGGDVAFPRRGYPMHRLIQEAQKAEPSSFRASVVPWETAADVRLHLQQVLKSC
PfG6PD inh: PfG6PD enzyme inhibitors, primary screen, biochemical, fluorescence intensity, uHTS | AID 504690, 2011 | 0.78% of 350,000 active | inhibition, % at 20 µM | PfGluPho enzyme, NADPH resazurin-diaphorase fluorescence;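 active = inhibition reaching at least a set limit at 20 µM in the primary screen, cut at about 59% in these data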;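 note: 0% = DMSO wells with substrate and 100% = DMSO wells lacking glucose-6-phosphate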
Tb hexokinase: Trypanosoma brucei hexokinase 1 inhibitors, primary screen, biochemical, G6PDH-coupled NADH absorbance, MLSCN library; recombinant TbHK1, G6PDH-coupled NADH A340; inhibition, % at 10 µM; AID 1430, 2008; hexokinase 1 [Trypanosoma brucei]; 0.11% of 220,000 active;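 active = inhibition of 50% or more in the single-dose primary screen; inactive = inhibition below 50%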
EP2 antag: human EP2 receptor antagonists, primary screen, TR-FRET cAMP, C6 glioma cells. Prostaglandin E2 receptor EP2 subtype (Homo sapiens), P43116. C6 glioma cells expressing human EP2; cells stimulated with saturating PGE2. inhibition, % at 25 µM. 0.52% of 260,000 active. AID 1422, 2008;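 active = percent inhibition above 40 after rounding to a whole number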;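 note: rat C6 glioma host cells with rolipram phosphodiesterase inhibitor present; the protocol text gives 20 µM as final concentration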
PfGluPho conf: PfG6PD inhibitors, hit retest, confirmation, biochemical, fluorescence intensity, single concentration; shares compounds with PfG6PD inh; inhibition, % at 20 µM; recombinant PfGluPho, NADPH-diaphorase-resazurin fluorescence; 34% of 2,400 active;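 active = inhibition of at least 50% at 20 µM in any single replicate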;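 note: 0% = DMSO with substrate and 100% = DMSO lacking glucose-6-phosphate substrate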
Diaphorase 10uM: diaphorase inhibitors and chemical oxidizers, confirmation, counter-screen for P. falciparum G6PD inhibitor project, biochemical, fluorescence intensity, 10 µM NADPH; shares compounds with PfG6PD inh; inhibition, % at 20 µM; diaphorase-coupled resazurin reduction, NADPH 10 uM; AID 504862, 2011; 39% of 820 active;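 active = average inhibition reaching 50% or more with the compound at 20 µM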;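 note: resorufin red fluorescence formed as diaphorase reduces resazurin using NADPH; 0% = DMSO with enzyme and 100% = DMSO without enzyme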
Diaphorase 30uM: diaphorase inhibitors and chemical oxidizers, confirmation, counter-screen for P. falciparum G6PD inhibitor project, biochemical, fluorescence intensity, 30 µM NADPH. inhibition, % at 20 µM. shares compounds with PfG6PD inh. 29% of 820 active. Diaphorase/resazurin coupled assay, resorufin fluorescence;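 active = inhibition averaging 50% or more, tested at 20 µM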;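 note: 0% = DMSO with enzyme and 100% = DMSO wells lacking diaphorase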
* hit, by the source's call; nt = not tested or not shown.

SMILES	EP2 modulator	HKDC1 inh	PHOSPHO1 inh	PfG6PD inh	Tb hexokinase	EP2 antag	PfGluPho conf	others
CCOC(=O)C(NC(=O)CC)(Nc1nc2c(s1)CCCC2)C(F)(F)F (stereo not given)	15.6	-2.3	-8.3	20.3	5.6	17.5	nt
Cc1c(NC(=O)c2ccc3c(c2)OCCO3)cccc1-c1nc2ccccc2s1	16.4	nt	nt	nt	nt	7.2	nt
C=CCn1c(N2CCC(C(=O)NC(C)C)CC2)nc2ccccc21	-18.3	nt	nt	nt	nt	nt	nt
CCCCN1CNC(=S)N(c2ccccc2OCC)C1	13.4	9.3	9.0	-16.5	5.0	3.3	nt
Cc1ccc(/C=C/C(=O)OCC(=O)NCc2cccs2)o1	nt	-4.3	nt	61.0*	nt	nt	5.9
O=C(CSc1nc2cc(Cl)ccc2s1)c1ccco1	-30.7	4.0	91.3*	113.5*	0.2	10.0	56.2*	Diaphorase 10uM=44.5;Diaphorase 30uM=28.8
O=C(Nc1nccs1)c1ccc2c(c1)C(=O)N(Cc1cccnc1)C2=O	nt	0.5	22.2	15.6	nt	nt	nt
COc1cccc(NC(=O)CSc2nnc(-c3ccco3)n2C)c1	51.7	nt	nt	nt	nt	8.6	nt
O=C(/C=C/c1ccc(O)cc1)c1ccc(NC2=C(N3CCCCC3)C(=O)c3ccccc3C2=O)cc1	-13.4	28.5	51.0	71.2*	-31.4	1.3	19.1
CC(C)c1cc2c(c(O)c1O)[C@@]13CCCC(C)(C)C1CC2OC3=O (stereo not given in full)	nt	9.2	-126.9	67.1*	nt	nt	50.7*	Diaphorase 10uM=-16.1;Diaphorase 30uM=-23.8
CCOC(=O)c1cc2sccc2n1CC(=O)O	13.3	-2.0	-9.4	-12.8	1.0	6.3	nt
CC1=C(C(=O)OCc2ccccc2)C(c2cccnc2)n2nnnc2N1 (stereo not given)	4.4	2.4	13.6	61.4*	-2.3	10.8	31.3
Cc1ccc(N=Cc2ccc[nH]2)c(O)c1	8.0	7.3	6.3	76.7*	-14.3	15.2	39.8
Cc1ccc(C)c2c1cc(C)c1nnc(SCC(=O)NCc3ccc4c(c3)OCO4)n12	27.2	-8.4	-4.0	93.7*	35.1	11.5	83.9*	Diaphorase 10uM=93.4*;Diaphorase 30uM=70.4*
Cc1ccc(C(=O)Nc2ncc([N+](=O)[O-])s2)cc1	nt	9.9	-2.7	98.6*	nt	nt	85.4*	Diaphorase 10uM=76.0*;Diaphorase 30uM=62.8*
Clc1ccc2nc(-c3ccc(Cl)nc3)[nH]c2c1	nt	11.4	32.7	110.4*	nt	nt	54.8*	Diaphorase 10uM=71.4*;Diaphorase 30uM=56.9*
COc1ccc(NC(=O)CN2CCN(c3ccc(OC)cc3)CC2)cc1	-47.5	nt	nt	nt	nt	14.8	nt
C=CCC1(CC=C)CCN1C(=O)Cc1c(C)oc2c1C(=O)CC(C)(C)C2	-29.6	nt	nt	nt	nt	5.7	nt
CCn1c([N+](=O)[O-])nc2c1c(=O)[nH]c(=O)n2C	10.3	2.0	35.7	66.7*	-9.9	2.4	51.9*	Diaphorase 10uM=36.9;Diaphorase 30uM=32.3
CCOC(=O)C1=C(C)OC(N)=C(C#N)C1c1cccs1 (stereo not given)	32.9	-4.3	20.7	6.6	-17.6	11.3	nt
Cc1[nH][nH]c(=O)c1N=Nc1ccccc1Cl	-12.4	-3.5	-2.1	-14.9	-10.3	9.5	nt
COc1ccc(N2CSC3=C(C#N)C(c4cccc(OC)c4OC)CC(=O)N3C2)cc1 (stereo not given)	20.2	15.1	83.3*	89.4*	-22.4	12.7	37.0
Cc1ccc(Cc2c(-c3ccc(Br)cc3)nc3cc(C)ccn23)cc1	nt	nt	nt	108.7*	nt	nt	14.3
CCc1ccc(NC(=O)CSc2nnnn2-c2ccc(NC(C)=O)cc2)cc1	-38.6	nt	nt	nt	nt	14.3	nt
CC[C@@H](Cn1nc(-c2cccs2)ccc1=O)NC(=O)c1snnc1C	-36.1	nt	nt	nt	nt	5.4	nt
SMILES	EP2 modulator	HKDC1 inh	PHOSPHO1 inh	PfG6PD inh	Tb hexokinase	EP2 antag	PfGluPho conf	others
Cc1cc(-c2cnc(C)nc2C2CCCN(CC(=O)Nc3nc(C)cs3)C2)on1 (stereo not given)	-4.0	nt	nt	nt	nt	nt	nt
O=C(Nc1ccc(-c2cn3ccccc3n2)cc1)c1cccs1	-68.9	0.7	27.7	17.6	-23.1	4.0	nt
O=C(Nc1ncc([N+](=O)[O-])s1)c1ccc2c(c1)OCO2	nt	0.9	6.5	125.9*	nt	nt	86.9*	Diaphorase 10uM=83.5*;Diaphorase 30uM=78.2*
Cc1ccc(-n2c(SCC(=O)O)nc3c(sc(=S)n3-c3ccc(C)c(C)c3)c2=O)cc1	nt	-3.1	34.0	75.0*	nt	nt	30.8
CC(SC1=NCCN1S(=O)(=O)c1ccccc1)c1ccccc1 (stereo not given)	nt	9.8	61.0*	62.2*	nt	nt	24.1
COc1cc(OC)cc(C(=O)N2CCN(C3CC4CCC3C4)CC2)c1 (stereo not given)	-25.1	nt	nt	nt	nt	6.2	nt
Cc1ccc(/C=C/C(=O)NCC2COc3ccccc3O2)o1 (stereo not given)	-77.8	-6.7	-7.9	63.1*	-4.3	8.9	47.8*	Diaphorase 10uM=5.4;Diaphorase 30uM=-7.9
CC(C)C(=O)Nc1cc(S(=O)(=O)N2CCOCC2)ccc1N1CCCCC1	nt	-9.7	nt	60.8*	nt	nt	-14.2
CCN1/C(=C/C=C/C=C/C=C/c2sc3ccccc3[n+]2CC)Sc2ccccc21	nt	25.2	15.9	64.4*	nt	nt	96.2*	Diaphorase 10uM=33.5;Diaphorase 30uM=33.1
CC(C)(C)c1ccc(C(=O)Nc2sc3c(c2C(=O)O)CCC3)cc1	-84.0	22.7	31.2	76.0*	27.6	5.2	58.8*	Diaphorase 10uM=33.9;Diaphorase 30uM=14.6
O=C(O)CCCn1cc(NC(=O)c2cccc(F)c2)cn1	12.0	-0.5	-3.7	-6.5	-3.0	8.1	nt
Cc1ccc(C(=O)Nc2sc3c(c2C(N)=O)CCC3)cc1Cl	-24.5	nt	nt	nt	nt	16.2	nt
Fc1cccc(C2(NCc3cnc(N4CCCCC4)nc3)CC2)c1	-52.4	nt	nt	nt	nt	8.2	nt
Cc1ccc(C(=O)NCc2ccc3c(c2)OCO3)o1	nt	-0.7	13.9	-15.7	nt	nt	nt
O=C(Nc1cccc2ccccc12)c1ccc(NC(=O)c2cccs2)cc1	-30.0	nt	nt	nt	nt	8.0	nt
Cn1cccc1/C=C1\SC(=S)N(NC(=O)c2ccccc2O)C1=O	-24.6	5.9	-8.5	-31.8	7.4	5.8	nt
CCc1nnc(NC(=O)c2ccc(Cl)nc2)s1	-11.6	-1.8	5.5	77.7*	-17.2	3.0	56.9*	Diaphorase 10uM=48.5;Diaphorase 30uM=40.6
CC1CCCN(c2ccc(NC(=O)Cn3nc(-c4cccs4)cc(N)c3=O)cc2)C1 (stereo not given)	-16.6	nt	nt	nt	nt	3.3	nt
CN(C(=S)S)C1CCS(=O)(=O)C1 (stereo not given)	-2.2	nt	nt	nt	nt	9.0	nt
COc1ccccc1N1CCN(C(=O)Cn2ncn3c(cc4ccsc43)c2=O)CC1	-23.6	nt	nt	nt	nt	nt	nt
Cc1ccc(NC(=S)NNC(=S)Nc2ccc(C)cc2)cc1	nt	-10.0	nt	78.0*	nt	nt	11.3
COc1ccc(CCn2c(NN=C3CCCCC3)nc3c2c(=O)[nH]c(=O)n3C)cc1	23.6	11.1	44.6	106.3*	-23.5	5.1	80.9*	Diaphorase 10uM=-7.9;Diaphorase 30uM=-5.0
O=C(Nc1ccccc1N1CCOCC1)c1cc2ccccc2o1	nt	-4.7	22.5	5.7	nt	nt	nt

Screening data: PubChem, several laboratories
